Laboratory results from ChEMBL document CHEMBL4118190, “An SAR study of hydroxy-trifluoromethylpyrazolines as inhibitors of Orai1-mediated store operated Ca2+ entry in MDA-MB-231 breast cancer cells using a convenient Fluorescence Imaging Plate Reader assay” (Bioorg Med Chem, 2018).

What was measured:
Type in all cases: cell-based
MDA-MB-231 = test: Inhibition of endoplasmic reticulum calcium channel in human MDA-MB-231 cells assessed as reduction in endoplasmic reticulum intracellular calcium release at 100 uM pretreated for 15 mins followed by SERCA inhibitor CPA addition measured after 700 secs by PBX dye based FLIPR assay relative to control
Method in brief: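 Same MDA-MB-231 PBX-dye FLIPR protocol: 15 min compound pretreatment at room temperature, then BAPTA (500 µM) and CPA (10 µM) to deplete ER stores. Peak 1 height after CPA addition (ER Ca2+ release) expressed as % inhibition relative to the DMSO control. Excitation 470–495 nm, emission 515–575 nm.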

[1] = target: T1, Calcium release-activated calcium channel protein 1 (Homo sapiens, UniProt Q96D31); test: Inhibition of […] Orai1-medited store operated calcium entry in human MDA-MB-231 cells pretreated for 15 mins followed by BAPTA addition by PBX dye based FLIPR assay
Method in brief: (§1)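 MDA-MB-231 cells seeded 2×10^3/well and used 3 days later. Loaded 1 h at 37 °C with 2 µM PBX calcium dye, 5% signal enhancer and 500 µM probenecid in PSS, pH 7.3. Compound pretreated 15 min at room temperature. Then 500 µM BAPTA, 10 µM CPA, and 0.5 mM CaCl2 700 s after CPA. Read-out: peak 2 height as % inhibition vs DMSO. 95% CI, n = 4.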
Target sequence in this assay (Q96D31 whole entry): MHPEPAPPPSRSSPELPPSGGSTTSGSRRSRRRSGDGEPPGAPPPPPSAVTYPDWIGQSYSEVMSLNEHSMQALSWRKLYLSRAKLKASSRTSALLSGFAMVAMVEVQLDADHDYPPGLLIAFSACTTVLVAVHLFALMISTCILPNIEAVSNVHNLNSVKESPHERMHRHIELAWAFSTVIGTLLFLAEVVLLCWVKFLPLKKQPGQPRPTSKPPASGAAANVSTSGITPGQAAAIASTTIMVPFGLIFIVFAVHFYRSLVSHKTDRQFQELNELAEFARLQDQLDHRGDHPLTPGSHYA

[2] = target: T1, Calcium release-activated calcium channel protein 1; test: Inhibition of […] Orai1-medited store operated calcium entry in human MDA-MB-231 cells at 100 uM pretreated for 15 mins followed by BAPTA addition by PBX dye based FLIPR assay relative to control; method in brief: as §1
Target sequence in this assay (Q96D31 whole entry, looked up): as the sequence (Q96D31 whole entry) above

SMILES | IC50 [1] | inhibition [2] | inhibition (MDA-MB-231)
Cc1ccccc1C1=NN(C(=O)Cc2ccccc2Cl)C(O)(C(F)(F)F)C1 (centres undefined) | 40 µM |  | < 10%
COc1cccc(OC)c1C1=NN(C(=O)Cc2ccccc2)C(O)(C(F)(F)F)C1 (centres undefined) |  | < 10% | < 10%
Cc1cccc(C2=NN(C(=O)CC3CCCCC3)C(O)(C(F)(F)F)C2)c1 (centres undefined) |  | < 10% | < 10%
Cc1ccccc1C1=NN(C(=O)c2ccccc2)C(O)(C(F)(F)F)C1 (centres undefined) |  | 20% | < 10%
Cc1ccc(CC(=O)N2N=C(c3cccc(C)c3)CC2(O)C(F)(F)F)cc1 (centres undefined) | 42 µM |  | < 10%
COc1cccc(CC(=O)N2N=C(c3cccc(C)c3)CC2(O)C(F)(F)F)c1 (centres undefined) | 32 µM |  | < 10%
O=C(Cc1ccccc1)N1N=C(c2ccc(OC(F)(F)F)cc2)CC1(O)C(F)(F)F (centres undefined) |  | < 10% | < 10%
COc1ccccc1CC(=O)N1N=C(c2cccc(C)c2)CC1(O)C(F)(F)F (centres undefined) |  | 50% | < 10%
COc1ccccc1C1=NN(C(=O)Cc2ccccc2)C(O)(C(F)(F)F)C1 (centres undefined) |  | 25% | < 10%
O=C(Cc1ccccc1)N1N=C(c2cccc(OCCN3CCOCC3)c2)CC1(O)C(F)(F)F (centres undefined) |  | 50% | 50%
O=C(Cc1ccccc1)N1N=C(c2ccccc2[N+](=O)[O-])CC1(O)C(F)(F)F (centres undefined) |  | 40% | < 10%
O=C(Cc1ccccc1)N1N=C(c2ccccc2OC(F)(F)F)CC1(O)C(F)(F)F (centres undefined) |  | < 10% | < 10%
Cc1ccc(CC(=O)N2N=C(c3ccccc3C)CC2(O)C(F)(F)F)cc1 (centres undefined) | 55 µM |  | < 10%
Cc1cccc(C2(O)CC(C(F)(F)F)=NN2C(=O)c2ccccc2)c1 (centres undefined) |  | < 10% | < 10%
Cc1cccc(CC(=O)N2N=C(c3ccccc3C)CC2(O)C(F)(F)F)c1 (centres undefined) | 42 µM |  | < 10%
O=C(Cc1ccccc1)N1N=C(c2ccc(Cl)cc2Cl)CC1(O)C(F)(F)F (centres undefined) | 58 µM | 60% | < 10%
Cc1cccc(C2=NN(C(=O)Cc3ccc(Cl)cc3)C(O)(C(F)(F)F)C2)c1 (centres undefined) | 60 µM |  | < 10%
Cc1cccc(C2=NN(C(=O)c3ccccc3)C(O)(C(F)(F)F)C2)c1 (centres undefined) |  | 30% | < 10%
Cc1cccc(C2=NN(C(=O)Cc3ccccc3Cl)C(O)(C(F)(F)F)C2)c1 (centres undefined) | 42 µM |  | < 10%
Cc1ccccc1CC(=O)N1N=C(c2ccccc2C)CC1(O)C(F)(F)F (centres undefined) |  | 20% | < 10%

SMILES | IC50 [1] | inhibition [2] | inhibition (MDA-MB-231)
COc1ccccc1CC(=O)N1N=C(c2ccccc2C)CC1(O)C(F)(F)F (centres undefined) |  | 60% | < 10%
O=C(Cc1ccccc1)N1N=C(c2cc(Cl)ccc2Cl)CC1(O)C(F)(F)F (centres undefined) | 54 µM | 60% | < 10%
O=C(Cc1ccccc1)N1N=C(c2cccc(F)c2F)CC1(O)C(F)(F)F (centres undefined) | 55 µM | 80% | < 10%
O=C(Cc1ccccc1)N1N=C(c2c(F)cccc2F)CC1(O)C(F)(F)F (centres undefined) |  | < 10% | < 10%
Cc1cccc(C2=NN(C(=O)COc3ccccc3)C(O)(C(F)(F)F)C2)c1 (centres undefined) |  | < 10% | < 10%
O=C(Cc1ccccc1)N1N=C(c2ccc([N+](=O)[O-])cc2)CC1(O)C(F)(F)F (centres undefined) |  | < 10% | < 10%
Cc1ccccc1C1=NN(C(=O)COc2ccccc2)C(O)(C(F)(F)F)C1 (centres undefined) | 105 µM |  | < 20%
Cc1cccc(C2=NN(C(=O)Cc3cccc(Cl)c3)C(O)(C(F)(F)F)C2)c1 (centres undefined) | 75 µM |  | < 10%
COc1ccc(CC(=O)N2N=C(c3ccccc3C)CC2(O)C(F)(F)F)cc1 (centres undefined) |  | 30% | < 10%
COc1ccc(CC(=O)N2N=C(c3cccc(C)c3)CC2(O)C(F)(F)F)cc1 (centres undefined) | 33 µM |  | < 10%
Cc1ccccc1C1(O)CC(C(F)(F)F)=NN1C(=O)CC1CCCCC1 (centres undefined) |  | 20% | < 10%
CC(=O)Nc1ccc(C2=NN(C(=O)Cc3ccccc3)C(O)(C(F)(F)F)C2)cc1 (centres undefined) |  | < 10% | < 10%
O=C(Cc1ccccc1)N1N=C(C(F)(F)F)CC1(O)c1ccccc1[N+](=O)[O-] (centres undefined) |  | 30% | 20%
COc1cccc(CC(=O)N2N=C(c3ccccc3C)CC2(O)C(F)(F)F)c1 (centres undefined) |  | 60% | < 10%
Cc1cccc(C2=NN(C(=O)Cc3ccccc3C)C(O)(C(F)(F)F)C2)c1 (centres undefined) |  | < 10% | < 10%
Cc1cccc(CC(=O)N2N=C(c3cccc(C)c3)CC2(O)C(F)(F)F)c1 (centres undefined) | 45 µM |  | < 10%
Cc1ccccc1C1=NN(C(=O)CC2CCCCC2)C(O)(C(F)(F)F)C1 (centres undefined) |  | < 10% | < 10%
O=C(Cc1ccccc1)N1N=C(c2ccccn2)CC1(O)C(F)(F)F (centres undefined) |  | 20% | < 10%
Cc1ccccc1C1=NN(C(=O)Cc2cccc(Cl)c2)C(O)(C(F)(F)F)C1 (centres undefined) | 79 µM |  | < 10%
Cc1ccccc1C1=NN(C(=O)Cc2ccc(Cl)cc2)C(O)(C(F)(F)F)C1 (centres undefined) | 47 µM |  | < 10%

Second part, led by results:

IC50 [1] | inhibition [2] | SMILES | inhibition (MDA-MB-231)
33 µM |  | O=C(Cc1ccccc1)N1N=C(c2ccccc2Cl)CC1(O)C(F)(F)F (centres undefined) | 50%
47 µM |  | O=C(Cc1ccccc1)N1N=C(c2cccc(Br)c2)CC1(O)C(F)(F)F (centres undefined) | < 10%
 | < 10% | O=C(Cc1ccccc1)N1N=C(c2ccc(F)cc2)CC1(O)C(F)(F)F (centres undefined) | < 10%
36 µM |  | Cc1cccc(C2=NN(C(=O)Cc3ccccc3)C(O)(C(F)(F)F)C2)c1 (centres undefined) | < 10%
 | < 10% | O=C(Cc1ccccc1)N1N=C(c2cccnc2)CC1(O)C(F)(F)F (centres undefined) | < 10%
29 µM |  | O=C(Cc1ccccc1)N1N=C(c2cccc(C(F)(F)F)c2)CC1(O)C(F)(F)F (centres undefined) | < 10%
89 µM |  | O=C(Cc1ccccc1)N1N=C(c2cccc([N+](=O)[O-])c2)CC1(O)C(F)(F)F (centres undefined) | < 10%
48 µM |  | O=C(Cc1ccccc1)N1N=C(c2cccc(Cl)c2)CC1(O)C(F)(F)F (centres undefined) | < 10%
 | < 10% | O=C(Cc1ccccc1)N1N=C(c2ccccc2)CC1(O)C(F)(F)F (centres undefined) | < 10%
 | 50% | O=C(Cc1ccccc1)N1N=C(c2cccc(OC(F)(F)F)c2)CC1(O)C(F)(F)F (centres undefined) | < 10%
 | < 10% | O=C(Cc1ccccc1)N1N=C(c2ccc(Br)cc2)CC1(O)C(F)(F)F (centres undefined) | < 10%
 | < 10% | O=C(Cc1ccccc1)N1N=C(c2ccc(Cl)cc2)CC1(O)C(F)(F)F (centres undefined) | < 10%
 | < 10% | Cc1ccc(C2=NN(C(=O)Cc3ccccc3)C(O)(C(F)(F)F)C2)cc1 (centres undefined) | < 10%
 | < 10% | N#Cc1ccc(C2=NN(C(=O)Cc3ccccc3)C(O)(C(F)(F)F)C2)cc1 (centres undefined) | < 10%
30 µM |  | O=C(Cc1ccccc1)N1N=C(c2ccccc2Br)CC1(O)C(F)(F)F (centres undefined) | < 10%
 | 30% | O=C(Cc1ccccc1)N1N=C(c2ccccc2F)CC1(O)C(F)(F)F (centres undefined) | < 10%
 | < 10% | COc1ccc(C2=NN(C(=O)Cc3ccccc3)C(O)(C(F)(F)F)C2)cc1 (centres undefined) | < 10%
 | < 10% | N#Cc1cccc(C2=NN(C(=O)Cc3ccccc3)C(O)(C(F)(F)F)C2)c1 (centres undefined) | < 10%
